We go through 20 compounds from ChEMBL document CHEMBL2417519, “Structure-activity relationships for ketamine esters as short-acting anaesthetics” (Bioorg Med Chem, 2013).

What all share (type): functional
The test system of assay [1] is Rattus norvegicus. The experiment in a line: Analgesic effect in iv dosed Sprague-Dawley rat assessed as time required to cause pedal withdrawal reflex. An outline of the steps: (§1)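 Adult female Sprague-Dawley rats (~350–450 g), restrained, tail marginal vein cannulated; drug at 10 mg/ml given by continuous iv infusion, initially 20 mg/kg/min until pedal withdrawal reflex score PWR = 1, then 6.7 mg/kg/min titrated up-and-down to keep dorsal recumbency and PWR = 1 to 10 min before cessation. Three rats per study, each its own ketamine control; randomised order, ≥1 h recovery between experiments.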

Assay [2] has as its system Rattus norvegicus. As to the kind of experiment: Anesthetic effect in iv dosed Sprague-Dawley rat assessed as time required to walk. An outline of the steps: as §1
For assay [3], the system named is Rattus norvegicus. As to the kind of experiment: Analgesic effect in iv dosed Sprague-Dawley rat assessed as dose required to cause pedal withdrawal reflex. Summed up:
as §1

Assay [4] concerns Rattus norvegicus. As to the kind of experiment: Anesthetic effect in iv dosed Sprague-Dawley rat assessed as duration of loss of righting reflex. Summed up:
as §1

For assay [5], the system named is Rattus norvegicus. As to the kind of experiment: Anesthetic effect in iv dosed Sprague-Dawley rat assessed as dose required to cause loss of righting reflex. An outline of the steps: as §1
Assay [6] has as its system Rattus norvegicus. As to the kind of experiment: Anesthetic effect in iv dosed Sprague-Dawley rat assessed as duration of recovery of righting reflex. An outline of the steps:
as §1

`CN(C)[C@]1(c2ccccc2Cl)CCCCC1=O.Cl`: the Time in the assay with Rattus norvegicus [1] is given as 103 s; in the assay with Rattus norvegicus [2] it was 1215 s; in the assay with Rattus norvegicus [4], 94 s; with Rattus norvegicus [6], 880 s. Moreover, the Activity in the assay on Rattus norvegicus [3] turned out to be 35 mg/kg; in the assay on Rattus norvegicus [5], 32 mg/kg.
Take `Cl.O=C1CCCC[C@]1(NCCCO)c1ccccc1Cl`: the Time in the assay on Rattus norvegicus [1] was 102 s; with Rattus norvegicus [2], 588 s; in the assay with Rattus norvegicus [4], 59 s; in the assay with Rattus norvegicus [6], 341 s. Moreover, the figures for the Activity in the assay on Rattus norvegicus [3] and with Rattus norvegicus [5] were 34 mg/kg and 21 mg/kg, respectively.
As to `CC(=O)OCCCN[C@]1(c2ccccc2Cl)CCCCC1=O.Cl`, the Activity in the assay on Rattus norvegicus [3] was found to be 34 mg/kg; with Rattus norvegicus [5], 26 mg/kg. The Time in the assay on Rattus norvegicus [4] was 81 s.
As for `CCOC(=O)CCN[C@]1(c2ccccc2Cl)CCCCC1=O.Cl`, the Time is on record as 185 s in the assay on Rattus norvegicus [1], 80 s in the assay with Rattus norvegicus [2], 171 s in the assay with Rattus norvegicus [4] and 62 s with Rattus norvegicus [6]. In addition, the figures for the Activity in the assay with Rattus norvegicus [3] and in the assay on Rattus norvegicus [5] were 62 mg/kg and 59 mg/kg, respectively.
`CC(C)OC(=O)CCN[C@]1(c2ccccc2Cl)CCCCC1=O.Cl`: the Activity in the assay on Rattus norvegicus [3] was 84 mg/kg; with Rattus norvegicus [5], 74 mg/kg. The Time in the assay on Rattus norvegicus [6] came out at 15 s.
Turning to `CC(C)OC(=O)CCN[C@@]1(c2ccccc2Cl)CCCCC1=O.Cl`, the Time in the assay with Rattus norvegicus [1] is on record as 190 s; in the assay on Rattus norvegicus [2] it was 900 s; in the assay on Rattus norvegicus [4], 170 s; in the assay with Rattus norvegicus [6] it was 0 s. In addition, the Activity is 82 mg/kg with Rattus norvegicus [3] and 71 mg/kg in the assay on Rattus norvegicus [5].
For `CCCOC(=O)CCNC1(c2ccccc2Cl)CCCCC1=O.Cl` (racemic), the Time in the assay on Rattus norvegicus [1] was found to be 420 s; in the assay with Rattus norvegicus [2] it was 0 s; with Rattus norvegicus [4], 404 s; in the assay on Rattus norvegicus [6], 0 s. In addition, the Activity was found to be 136 mg/kg with Rattus norvegicus [3] and 131 mg/kg with Rattus norvegicus [5].
For `CCOC(=O)CCCNC1(c2ccccc2Cl)CCCCC1=O.Cl` (racemic), the Time in the assay with Rattus norvegicus [2] is given as 170 s; in the assay with Rattus norvegicus [4] it was 70 s; in the assay with Rattus norvegicus [6], 95 s. Besides, the Activity with Rattus norvegicus [3] is 44 mg/kg; with Rattus norvegicus [5], 24 mg/kg.
Turning to `CC(C)OC(=O)CCCNC1(c2ccccc2Cl)CCCCC1=O.Cl` (racemic), the figures for the Time with Rattus norvegicus [2] and in the assay with Rattus norvegicus [6] were 110 s and 37 s, respectively. Further, the Activity in the assay on Rattus norvegicus [3] amounted to 66 mg/kg; in the assay on Rattus norvegicus [5] it was 42 mg/kg.
With `CCCOC(=O)CCCNC1(c2ccccc2Cl)CCCCC1=O.Cl` (racemic), the Time is 558 s in the assay on Rattus norvegicus [1], 65 s with Rattus norvegicus [2], 329 s in the assay with Rattus norvegicus [4] and 10 s with Rattus norvegicus [6]. The results for the Activity in the assay with Rattus norvegicus [3] and in the assay on Rattus norvegicus [5] were 209 mg/kg and 137 mg/kg, respectively.
For the compound `CCOC(=O)CCCCNC1(c2ccccc2Cl)CCCCC1=O.Cl` (racemic), the Time in the assay with Rattus norvegicus [2] is given as 112 s; with Rattus norvegicus [4], 97 s. In addition, the Activity with Rattus norvegicus [3] worked out at 57 mg/kg; in the assay with Rattus norvegicus [5] it was 34 mg/kg.
On to `CC(C)OC(=O)CCCCNC1(c2ccccc2Cl)CCCCC1=O.Cl` (racemic), for which the Time with Rattus norvegicus [2] is 320 s; in the assay with Rattus norvegicus [6] it was 180 s. The Activity with Rattus norvegicus [3] and in the assay with Rattus norvegicus [5] was 38 mg/kg each time.
Regarding `CCCOC(=O)CCCCNC1(c2ccccc2Cl)CCCCC1=O.Cl` (racemic), the Time is 277 s with Rattus norvegicus [1], 90 s in the assay on Rattus norvegicus [2], 271 s in the assay on Rattus norvegicus [4] and 45 s in the assay with Rattus norvegicus [6]. Further, the figures for the Activity with Rattus norvegicus [3] and in the assay on Rattus norvegicus [5] were 83 mg/kg and 82 mg/kg, respectively.
In the case of `CN(C)C1(c2ccccc2Cl)CCCCC1=O.Cl` (racemic), the Time is 130 s with Rattus norvegicus [1], 1740 s in the assay with Rattus norvegicus [2], 125 s in the assay on Rattus norvegicus [4] and 1500 s with Rattus norvegicus [6]. For the same compound, the Activity in the assay on Rattus norvegicus [3] and in the assay on Rattus norvegicus [5] was 43 mg/kg each time.
In the case of `CCOC(=O)CCN(C)C1(c2ccccc2Cl)CCCCC1=O` (racemic), the Time in the assay on Rattus norvegicus [1] amounted to 290 s; in the assay on Rattus norvegicus [2], 0 s; in the assay with Rattus norvegicus [4] it was 280 s; with Rattus norvegicus [6], 0 s. The Activity in the assay with Rattus norvegicus [3] turned out to be 99 mg/kg; with Rattus norvegicus [5], 95 mg/kg.
For the compound `CCOC(=O)CCCN(C)C1(c2ccccc2Cl)CCCCC1=O.Cl` (racemic), the Time is given as 600 s with Rattus norvegicus [1], 0 s in the assay with Rattus norvegicus [2], 600 s in the assay with Rattus norvegicus [4] and 0 s with Rattus norvegicus [6].
As for `COC(=O)CCCCN(C)C1(c2ccccc2Cl)CCCCC1=O` (racemic), the Time in the assay on Rattus norvegicus [4] came out at 420 s; with Rattus norvegicus [6], 0 s.
With `CCOC(=O)CCNC1(c2ccccc2Cl)CCCCC1=O.Cl` (racemic), the Activity with Rattus norvegicus [3] was determined as 55 mg/kg; in the assay with Rattus norvegicus [5], 48 mg/kg.
As for `CC(C)OC(=O)CCNC1(c2ccccc2Cl)CCCCC1=O.Cl` (racemic), the Activity in the assay with Rattus norvegicus [3] came to 37 mg/kg; with Rattus norvegicus [5], 33 mg/kg. Further, in the assay with Rattus norvegicus [6], the Time was 83 s.
For the compound `CNC1(c2ccccc2Cl)CCCCC1=O` (racemic) [KETAMINE], the Time is 60 s in the assay with Rattus norvegicus [1], 900 s in the assay with Rattus norvegicus [2], 51 s with Rattus norvegicus [4] and 480 s in the assay on Rattus norvegicus [6]. Moreover, the results for the Activity in the assay on Rattus norvegicus [3] and in the assay on Rattus norvegicus [5] were 21 mg/kg and 17 mg/kg, respectively.
